GASC1 inh – inhibitors of human demethylase GASC-1 KDM4C. AID 720574. inhibition, % at 12.5 µM. 96,000 compounds, 0.15% hits. GST-KDM4C 2-372, H3K9me3 peptide, LANCE TR-FRET. Q9H3R0;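 active means mean replicate inhibition above about 25%, with at least 55% of replicates also reaching it, limit read from the data, passing the limit was not always enough; inconclusive means only one of those two conditions met; inactive means neither condition met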
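Test system: N-terminal GST-fused human GASC-1 (KDM4C) fragment, residues 2-372; quantity: GASC-1 enzyme at 10 nM final in reaction; dosing: single dose; schedule: 30 min demethylation and 1 h detection at room temperature; signal: LANCE TR-FRET, excitation 340 nm, emissions 618 and 671 nm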
T cruzi growth – inhibitors of T. cruzi proliferation; T. cruzi beta-gal in NIH3T3, GalScreen luminescence, 90 h; inhibition, % at 8.34 µM; 77,000 compounds, 5.9% hits; AID 624255;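 active means mean inhibition above about 93%, with at least 55% of replicates each passing it, limit read from the data, passing the limit was not always enough; inconclusive means only one of those two conditions holds; inactive means neither condition holds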
IDH1 mut inh – IDH1 R132H (human) inhibition; AID 624101; 70,000 compounds, 0.18% hits; inhibition, % at 10 µM; O75874; IDH1 R132H reductase, diaphorase/resazurin fluorescence, 60 min; in the data active means inhibition above about 34%; inconclusive means no clear call, values can overlap the other calls; inactive means below about 11%;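 further: 0% = DMSO and 100% = no enzyme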
Target sequence (O75874 whole entry R132H): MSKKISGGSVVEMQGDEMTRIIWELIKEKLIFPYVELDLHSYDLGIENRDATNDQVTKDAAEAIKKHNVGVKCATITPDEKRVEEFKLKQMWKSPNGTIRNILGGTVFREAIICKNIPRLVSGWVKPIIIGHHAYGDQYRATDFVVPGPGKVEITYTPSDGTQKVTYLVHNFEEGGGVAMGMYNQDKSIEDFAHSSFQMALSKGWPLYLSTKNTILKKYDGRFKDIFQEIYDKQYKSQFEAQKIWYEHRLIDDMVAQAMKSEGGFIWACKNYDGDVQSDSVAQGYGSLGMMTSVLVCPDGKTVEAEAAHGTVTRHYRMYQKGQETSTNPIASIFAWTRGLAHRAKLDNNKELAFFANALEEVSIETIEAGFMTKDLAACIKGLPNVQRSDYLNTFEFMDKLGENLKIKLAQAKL
Pf Dd2 inh – P. falciparum Dd2 growth inhibition | activity change, % at 10 µM | SYBR Green, 72 h; stronger effect = lower value | 94,000 compounds, 2.3% hits; in the data active means activity change below about -80%; inconclusive means no clear call, values can overlap the other calls
* marks the source's active call; other numbers are inactive results; ? = inconclusive; · = no result shown. A selection: hits, their analogues and other compounds. The true share with any hit is near 5.9%.

SMILES	GASC1 inh	T cruzi growth	IDH1 mut inh	Pf Dd2 inh
O=C(OC1C(c2c(O)cc(O)c(C(=O)c3ccc(O)cc3)c2O)OC(CO)C(O)C1O)c1cc(O)c(O)c(O)c1 (stereo not given)	·	·	14	·
CN(C)CC#Cc1cccc(-c2nc(C(=O)N[C@@H]3CCN(Cc4ccccc4)C3)cc3c2[C@H](CCO)N(S(=O)C(C)(C)C)C3)c1 (stereo not given in full)	·	·	·	-85*
Cc1ccc(-c2nc3ccccc3s2)cc1NC(=O)COc1ccc([N+](=O)[O-])cc1	·	·	0	·
COc1ccc(S(=O)(=O)N(C(C)=O)c2ccc3oc4c(c3c2)CC(C)CC4)cc1[N+](=O)[O-] (stereo not given)	·	·	0	·
C[C@@H]1CCCCO[C@@H](CN(C)S(=O)(=O)c2ccccc2)[C@@H](C)CN([C@@H](C)CO)C(=O)c2cc(NC(=O)Nc3ccccc3)ccc2O1	·	30	-1	-75
O=C(CCCCCC(=O)Nc1ccccc1O)N/N=C\c1cc(O)ccc1O	·	·	50*	·
Cc1ccccc1NC(=O)CSc1nnc(-c2cccc(Cl)c2)n1C	·	·	0	·
COc1cccc(OCc2nc(-c3ccccc3)no2)c1	·	·	0	·
CO[C@H]1CN(C)C(=O)c2cc(NC(=O)Cc3ccccc3)ccc2OC[C@H](C)N(C(=O)c2ccccc2F)C[C@H]1C	-3	5	0	-89*
C[C@@H]1CN([C@H](C)CO)C(=O)c2cccc(NC(=O)c3ccc(-c4nccs4)cc3)c2O[C@@H]1CN(C)Cc1ccc(C(=O)Nc2ccccc2N)cc1	-2	90	·	-91*
COC(=O)c1sccc1S(=O)(=O)Nc1ccc(-c2cn3c(n2)SCC3)cc1	·	·	-5	·
COc1ccc(S(=O)(=O)N2CCC3(CC2)CN(Cc2ccncc2)[C@H](CO)c2[nH]c4cc(OC)ccc4c23)cc1	0	·	·	-88*
CO[C@H]1CN(C)C(=O)c2cc(NC(=O)c3nc4ccccc4s3)ccc2OC[C@@H](C)NC[C@@H]1C	2	-38	0	-87*
C[C@@H]1CCCCO[C@H](CN(C)Cc2ccc(C(F)(F)F)cc2)[C@@H](C)CN([C@@H](C)CO)C(=O)c2cc(NC(=O)Nc3ccccc3)ccc2O1	0	70	·	-82*
C[C@H]1CN([C@@H](C)CO)S(=O)(=O)c2ccc(C#Cc3ccccc3)cc2O[C@H]1CN(C)C(=O)C1CC1	-1	74	0	-88*
CCCNC(=O)N(C)C[C@@H]1Oc2cc(-c3ccncc3)ccc2S(=O)(=O)N([C@H](C)CO)C[C@@H]1C	3	38	1	-16
Cc1ccc(S(=O)(=O)N(C)C[C@H]2OCCCC[C@H](C)Oc3ccc(NC(=O)C4CCCCC4)cc3C(=O)N([C@@H](C)CO)C[C@H]2C)cc1	0	63	·	-89*
C[C@@H]1CCCCO[C@H](CN(C)S(=O)(=O)c2ccc(F)cc2)[C@H](C)CN([C@@H](C)CO)C(=O)c2cc(NC(=O)Nc3ccc(C(F)(F)F)cc3)ccc2O1	0	91	3	-86*
C[C@@H]1CCCCO[C@@H](CN(C)CC2CC2)[C@@H](C)CN([C@H](C)CO)C(=O)c2cc(NC(=O)Nc3ccc4c(c3)OCO4)ccc2O1	0	25	·	?
C[C@@H]1CN([C@@H](C)CO)C(=O)Cc2cc(NC(=O)Nc3ccccc3)ccc2O[C@H]1CN(C)CC1CC1	·	-21	-2	-87*
C[C@@H]1CN([C@H](C)CO)C(=O)c2cccc(NC(=O)c3ccc(-c4nccs4)cc3)c2O[C@@H]1CN(C)Cc1ccc(-c2ccccc2)cc1	-4	36	-3	-65
Cc1ccc(-c2nnc(SCC(=O)c3ccccc3)n2-c2ccccc2)cc1Cl	·	·	0	·
CCC(=O)N1CC2(C1)[C@H](c1ccc(-c3cccc(OC)c3)cc1)[C@H](CO)N2C(C)=O	-3	·	·	-5
C[C@H](CO)N1C[C@H](C)[C@@H](CN(C)Cc2ccccc2)Oc2ccc(NS(=O)(=O)c3ccc(Cl)cc3)cc2CC1=O	-1	95	0	-58
Cc1ccccc1-c1ccccc1[C@H]1[C@@H](C#N)N(C(=O)c2ccccc2)[C@@H]1CO	·	·	·	-93*
SMILES	GASC1 inh	T cruzi growth	IDH1 mut inh	Pf Dd2 inh
C[C@@H]1CCCCO[C@@H](CN(C)Cc2ccc(Cl)c(Cl)c2)[C@@H](C)CN([C@@H](C)CO)C(=O)c2cc(NC(=O)Nc3ccc4c(c3)OCO4)ccc2O1	-2	98	4	-32
C[C@H]1CN([C@@H](C)CO)S(=O)(=O)c2ccc(C#Cc3ccncc3)cc2O[C@@H]1CN(C)S(=O)(=O)c1ccccc1	28*	23	12	-93*
C[C@@H]1CCCCO[C@@H](CN(C)C(=O)C2CCCCC2)[C@H](C)CN([C@@H](C)CO)C(=O)c2cc(NS(=O)(=O)c3cccs3)ccc2O1	-1	17	2	-9
C[C@H]1CCCCO[C@H](CN(C)Cc2ccc(Cl)c(Cl)c2)[C@@H](C)CN([C@@H](C)CO)C(=O)c2cc(NC(=O)Cc3ccccc3)ccc2O1	1	68	·	-85*
N#C[C@H]1[C@@H](c2ccc(-c3ccccc3)cc2)[C@@H](CO)N1C(=O)Cc1ccccc1	0	49	·	14
N#C[C@H]1[C@H](c2ccc(C#Cc3ccccc3F)cc2)[C@H](CO)N1C(=O)c1cccnc1	-2	91	·	-87*
N#Cc1ccc(-c2ccc3c(c2)[C@H]2[C@H](CCN2C(=O)Cc2ccccc2)[C@@H](CO)N3)cc1	-4	81	·	-23
C[C@@H]1CN([C@@H](C)CO)C(=O)c2c(c3ccccc3n2C)-c2ccccc2CO[C@@H]1CN(C)C(=O)c1cc(Cl)cc(Cl)c1	-4	·	·	-87*
C[C@@H]1CN([C@@H](C)CO)S(=O)(=O)c2ccc(C3=CCCCC3)cc2O[C@@H]1CN(C)S(C)(=O)=O	1	59	0	57
COc1ccc(S(=O)(=O)N(C)C[C@H]2OCCCC[C@@H](C)Oc3ccc(NC(=O)c4ccccc4)cc3C(=O)N([C@@H](C)CO)C[C@@H]2C)cc1	16	91	·	-83*
C[C@H](CO)N1C[C@H](C)[C@H](CN(C)C(=O)Nc2ccc(C(F)(F)F)cc2)Oc2c(NC(=O)CCCCCC(=O)Nc3ccccc3N)cccc2C1=O	0	·	0	-89*
C[C@H](CO)N1C[C@H](C)[C@H](CN(C)Cc2ccc(C(F)(F)F)cc2)OCCCC[C@H](C)Oc2ccc(NC(=O)Nc3cccc4ccccc34)cc2C1=O	-2	126	·	26
C[C@@H]1CN([C@@H](C)CO)C(=O)c2cccc(NC(=O)c3nc4ccccc4s3)c2O[C@H]1CN(C)C(=O)Nc1ccc(C(F)(F)F)cc1	-1	88	1	-90*
COc1ccc(C#Cc2ccc3c(c2)[C@H]2[C@H](CCN2C(=O)C2CCCC2)[C@@H](CO)N3)cc1	0	·	·	-95*
COc1ccc2c3c([nH]c2c1)[C@H](CO)N(Cc1cccc(F)c1)CC31CN(C(C)=O)C1	0	·	·	-78
